Data from ChEMBL document CHEMBL1124847, “Synthesis and antiviral activity of metabolites of rimantadine” (1990).
Converted amounts (≈) assume the structure as drawn.

Tests used:
Type in all cases: functional
Conditions in all cases: Canis lupus familiaris, read-out: ID50 (the source's name)
MDCK [1] = assay: Antiviral activity against influenza A virus (Mississippi) in Madin Darby canine kidney (MDCK) cell culture
Outline: (§1)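 Confluent MDCK monolayers were given compound in serial 2-fold dilutions, then infected with 100 TCID50 of virus and incubated at 35 °C for 48 h. Cells were fixed, stained and scored microscopically for cytopathic effect. The dose giving 50% inhibition of CPE was read when infected controls just reached 100% CPE, in ng/mL, as the mean ± SD of at least three determinations.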

MDCK [2] = assay: Antiviral activity against influenza A virus (NY/83/5) in Madin Darby canine kidney (MDCK) cell culture; outline: as §1
MDCK [3] = assay: Antiviral activity against influenza A virus (Taiwan) in Madin Darby canine kidney (MDCK) cell culture; outline: as §1

CC(N)C12CC3CC(C1)C(O)C(C3)C2 (stereo not given)
IC50 (MDCK [1]): 3.4 µg/mL (≈ 17.4 µM) | IC50 (MDCK [2]): 0.804 µg/mL (≈ 4.12 µM) | IC50 (MDCK [3]): 1.5 µg/mL (≈ 7.68 µM)

CC(N)C12CC3CC(CC(C3)C1)C2 (stereo not given) [RIMANTADINE]
IC50 (MDCK [1]): 0.021 µg/mL (≈ 0.117 µM) | IC50 (MDCK [2]): 0.012 µg/mL (≈ 0.0669 µM) | IC50 (MDCK [3]): 0.0098 µg/mL (≈ 0.0547 µM)

CC(N)C12CC3CC(CC(O)(C3)C1)C2 (stereo not given) [3-HYDROXYRIMANTADINE]
IC50 (MDCK [1]): 6.7 µg/mL (≈ 34.3 µM) | IC50 (MDCK [2]): 4 µg/mL (≈ 20.5 µM) | IC50 (MDCK [3]): 5.4 µg/mL (≈ 27.6 µM)

NC12CC3CC(CC(C3)C1)C2 [AMANTADINE]
IC50 (MDCK [1]): 0.113 µg/mL (≈ 0.747 µM) | IC50 (MDCK [2]): 0.08 µg/mL (≈ 0.529 µM) | IC50 (MDCK [3]): 0.116 µg/mL (≈ 0.767 µM)

CC(N)C12CC3CC(CC(C3)C1O)C2 (stereo not given)
IC50 (MDCK [1]): 0.15 µg/mL (≈ 0.768 µM) | IC50 (MDCK [2]): 0.101 µg/mL (≈ 0.517 µM) | IC50 (MDCK [3]): 0.16 µg/mL (≈ 0.819 µM)
